Laboratory results reported in ChEMBL document CHEMBL4196178, “Structure-Based Drug Design of Potent Pyrazole Derivatives against Rhinovirus Replication” (J Med Chem, 2018).

assay: Selectivity index, ratio of CC50 for human HeLa Rh cells to EC50 for Rhinovirus B14 capsid infected in human HeLa Rh cells; format: toxicity, cell-based; conditions: read-out: Ratio CC50/EC50
Procedure, shortened: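 SI = CC₅₀/EC₅₀ for RV-B14 in HeLa Rh cells, both from the same 3-day 35 °C MTS CPE assay. CC₅₀ was obtained by light-microscope scoring of compound-treated uninfected cells, and EC₅₀ from MTS dose-response. Both values were derived by logarithmic interpolation and reported as median ± median absolute deviation.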

Question: Which selectivity ratio does the source give for O=[N+]([O-])c1cc(Br)ccc1CC(O)c1ccc(-n2cncn2)cc1 (racemic) here?
Answer: The selectivity ratio was 156.

Question: Which selectivity ratio does the source give for O=[N+]([O-])c1cc(Br)ccc1CC(O)c1ccc(-c2ccncc2)cc1 (racemic) here?
Answer: The selectivity ratio was greater than 424.

Question: Which selectivity ratio does the source give for O=[N+]([O-])c1cc(-c2cccs2)ccc1CC(O)c1ccc(-c2ccncc2)cc1 (racemic) here?
Answer: The selectivity ratio was greater than 191.

Question: For Cn1nc(C(F)(F)F)cc1-c1ccc(CC(O)c2ccc(-c3ccncc3)cc2)c([N+](=O)[O-])c1 (racemic), which selectivity ratio is on record?
Answer: The selectivity ratio was greater than 100.

Question: For O=[N+]([O-])c1cc(Br)ccc1CC(O)c1ccc(-n2cccn2)cc1 (racemic), which selectivity ratio is on record?
Answer: Its selectivity ratio is 90.

Question: Which selectivity ratio does the source give for O=[N+]([O-])c1cc(F)ccc1CC(O)c1ccc(-n2cccn2)cc1 (racemic) here?
Answer: Its selectivity ratio is greater than 12.

assay: Cytotoxicity against human HeLa Rh cells assessed as reduction in cell viability after 3 days by MTS assay; format: cell-based; conditions: not given

Question: Which CC50 at 72 h does the source give for Cn1cc(-c2ccc(C[C@@H](O)c3ccc(-n4cncn4)cc3)c([N+](=O)[O-])c2)cn1 here?
Answer: Its CC50 at 72 h is greater than 342 µM.

Question: Which CC50 at 72 h does the source give for Cn1nc(C(F)(F)F)cc1-c1ccc(CC(O)c2ccc(-n3cncn3)cc2)c([N+](=O)[O-])c1 (racemic) here?
Answer: Its CC50 at 72 h is 21 µM.

Question: For Cc1noc(C)c1-c1ccc(CC(O)c2ccc(-n3cncn3)cc2)c([N+](=O)[O-])c1 (racemic), which CC50 at 72 h is on record?
Answer: The CC50 at 72 h was greater than 256 µM.

Question: For O=[N+]([O-])c1cc(Br)ccc1CC(O)c1ccc(-n2cncn2)cc1 (racemic), which CC50 at 72 h is on record?
Answer: Its CC50 at 72 h is 39 µM.

Question: With O=[N+]([O-])c1cc(Br)ccc1CC(O)c1ccc(-c2ccncc2)cc1 (racemic) as the compound, how does the CC50 at 72 h read?
Answer: The CC50 at 72 h was greater than 250 µM.

Question: Which CC50 at 72 h does the source give for O=[N+]([O-])c1cc(-c2cccs2)ccc1CC(O)c1ccc(-c2ccncc2)cc1 (racemic) here?
Answer: The CC50 at 72 h was greater than 248 µM.

Question: With Cn1nc(C(F)(F)F)cc1-c1ccc(CC(O)c2ccc(-c3ccncc3)cc2)c([N+](=O)[O-])c1 (racemic) as the compound, how does the CC50 at 72 h read?
Answer: Its CC50 at 72 h is greater than 100 µM.

Question: Which CC50 at 72 h does the source give for O=[N+]([O-])c1cc(Br)ccc1CC(O)c1ccc(-n2cccn2)cc1 (racemic) here?
Answer: The CC50 at 72 h was 22.5 µM.

Question: For O=[N+]([O-])c1cc(F)ccc1CC(O)c1ccc(-n2cccn2)cc1 (racemic), which CC50 at 72 h is on record?
Answer: The CC50 at 72 h was greater than 100 µM.

Question: With Cc1noc(C)c1-c1ccc(CC(O)c2ccc(-n3cccn3)cc2)c([N+](=O)[O-])c1 (racemic) as the compound, how does the CC50 at 72 h read?
Answer: The CC50 at 72 h was 14 µM.
